ChEMBL document CHEMBL1123655, “Synthesis, cell growth inhibition, and antitumor screening of 2-(p-n-butylanilino)purines and their nucleoside analogues” (J Med Chem, 1987)
One block for each compound: values may come before it.

Columns and labels:
[1] = tested on: HeLa; assay: Compound was evaluated for the effect on DNA synthesis by HeLa cells in culture and the inhibition of [3H]- thymidine incorporation after 3h of addition; type: functional, cell-based; conditions: Homo sapiens
Outline: (§1)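 IC50 for [methyl-3H]thymidine incorporation into DNA of exponentially growing HeLa S3 suspension cells (7×10^5 cells/mL). Compounds in Me2SO, or Me2SO control, incubated 3 h at 37 °C, then label added at 1 μCi/mL for 30 min. Alkali-stable, acid-precipitable counts measured after NaOH (65 °C, 1 h) and TCA/pyrophosphate filtration.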

[2] = tested on: HeLa; assay: Compound (at a concentration of 100 uM) was evaluated for the effect on DNA synthesis by HeLa cells in culture and the percentage inhibition of [3H]- thymidine incorporation after 3h of addition was reported.; type: functional; conditions: Homo sapiens
Outline: (§2)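 Exponentially growing HeLa S3 cells (7×10^5 cells/mL, suspension) exposed to compound at 100 μM in Me2SO, or Me2SO alone, at 37 °C. After 3 h, [methyl-3H]thymidine added to 1 μCi/mL. After 30 min, quenched with cold PBS, pelleted, alkali hydrolysed (1 M NaOH, 65 °C, 1 h), TCA/pyrophosphate precipitated and filtered. Alkali-stable acid-insoluble counts give % inhibition versus solvent control.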

[3] = tested on: HeLa; assay: Effect on DNA synthesis by HeLa cells was determined by the percentage inhibition of [3H]- thymidine incorporation after 3h at 200 uM; type: functional, Homo sapiens
Outline: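 HeLa S3 cells in exponential suspension culture (7×10^5 cells/mL) treated at 200 μM in Me2SO, or Me2SO alone, at 37 °C. After 3 h, [methyl-3H]thymidine added to 1 μCi/mL for 30 min. Cells were then pelleted, NaOH hydrolysed at 65 °C, and TCA precipitated onto filters. Alkali-stable acid-precipitable radioactivity gives % inhibition against solvent control.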

[4] = tested on: HeLa; assay: Compound was evaluated for the effect on [3H]- Uridine incorporation by HeLa cells and percentage inhibition into RNA; type: functional, Homo sapiens
Outline: (§3)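 HeLa S3 cells grown in suspension, exponential phase (7 × 10^5 cells/mL), given compound in Me2SO (Me2SO alone for controls) for 3 h at 37 °C, then [5,6-3H]uridine to 1 μCi/mL for 45 min. DNA: alkali-stable, TCA-precipitable counts after 1 M NaOH at 60 °C for 1 h. RNA: total acid-precipitable nucleic acid minus DNA counts. Percent inhibition relative to control.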

[5] = tested on: HeLa; assay: Compound was evaluated for the effect on [3H]- Uridine incorporation by HeLa cells and percentage inhibition into DNA; type: functional, Homo sapiens; outline: as §3
[6] = tested on: HeLa; assay: Effect on DNA synthesis by HeLa cells was determined by the percentage inhibition of [3H]- thymidine incorporation after 3h; type: functional, cell-based; conditions: Homo sapiens
[7] = tested on: HeLa; assay: Effect on DNA synthesis by HeLa cells was determined by the percentage inhibition of [3H]- thymidine incorporation after 3h at 100 uM; type: functional; conditions: Homo sapiens; outline: as §2
[8] = tested on: HeLa; assay: Compound was evaluated for the effect on DNA synthesis by HeLa cells in culture and the percentage inhibition of [3H]- thymidine incorporation after 3h of addition was reported at 100 uM; type: functional; conditions: Homo sapiens; outline: as §2
[9] = tested on: HeLa; assay: Compound was evaluated for the effect on growth and macromolecule synthesis by HeLa cells and the cell growth inhibition; type: functional, cell-based; conditions: Homo sapiens
Outline: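 HeLa S3 cells (ca. 2.5×10^4 cells/mL), exponentially growing in Joklik's modified medium with 3.5% calf and 3.5% fetal bovine serum, preincubated 3 h at 37 °C in spinner flasks. Compound in Me2SO or solvent added, and cells counted at t=0 and after 72 h. IC50 derived from % growth inhibition.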

[10] = tested on: HeLa; assay: Percent inhibition against [3H]uridine incorporation into DNA of HeLa cell after 45 mins of treatment; type: functional, Homo sapiens
Outline: (§4)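 Exponentially growing HeLa S3 cells (7×10^5 cells/mL) treated with compound in Me2SO (100 μM, or 10 μM where stated), or Me2SO alone, for 3 h at 37 °C. [5,6-3H]uridine then added to 1 μCi/mL for 45 min. DNA: counts remaining acid-precipitable after 1 M NaOH at 60 °C, 1 h. RNA: total TCA-precipitable counts minus the DNA counts.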

[11] = tested on: HeLa; assay: Compound (at a concentration of 100 uM) was evaluated for the effect on growth and macromolecule synthesis by HeLa cells and the percentage inhibition of [3H]- leucine incorporation after 3h of addition; type: functional; conditions: Homo sapiens
[12] = tested on: HeLa; assay: Percent inhibition against [3H]uridine incorporation into RNA of HeLa cell after 45 mins of treatment; type: functional, Homo sapiens; outline: as §4
[13] = tested on: HeLa; assay: Effect on DNA synthesis by HeLa cells was determined by the inhibition of [3H]- thymidine incorporation after 3h of addition; type: functional, cell-based; conditions: Homo sapiens; outline: as §1
[14] = tested on: HeLa; assay: Effect on growth and macromolecule synthesis by HeLa cells was determined as the percentage inhibition of [3H]- leucine incorporation after 3h of addition at 100 uM; type: functional; conditions: Homo sapiens
[15] = tested on: HeLa; assay: Percent inhibition against [3H]-Uridine incorporation into RNA of HeLa cell after 45 mins of treatment at 100 uM; type: functional; conditions: Homo sapiens; outline: as §4
[16] = tested on: HeLa; assay: Percent inhibition against [3H]-Uridine incorporation into DNA of HeLa cell after 45 mins of treatment at 100 uM; type: functional; conditions: Homo sapiens; outline: as §4
[17] = tested on: HeLa; assay: Percent inhibition against [3H]uridine incorporation into RNA of HeLa cell after 45 mins of treatment at 10 uM; type: functional; conditions: Homo sapiens; outline: as §4

- IC50 [1]: 30 µM
SMILES: CCCCc1ccc(Nc2nc(OC)c3[nH]cnc3n2)cc1
- inhibition at 100 µM [2]: 80%

SMILES: CCCCc1ccc(Nc2nc3c(ncn3[C@@H]3C[C@@H](O)[C@H](CO)O3)c(=O)[nH]2)cc1 (stereo in doubt; 12)
- inhibition at 200 µM ([3]; Homo sapiens, HeLa, 3 h): 46%

SMILES: C[C@@]1(CO)[C@H](O)CC[C@@]2(C)[C@H]1CC[C@H]1C[C@@H]3C[C@@]12CC[C@]3(O)CO [APHIDICOLIN]
- Inhibition [4]: 0%
- Inhibition [5]: 84%

- IC50 [6]: 8.5 µM
SMILES: CCCCc1ccc(Nc2nc(N)c3ncn(COCCO)c3n2)cc1
- inhibition at 100 µM [7]: 97%

SMILES: CCCCc1ccc(Nc2nc3c(ncn3[C@@H]3C[C@@H](O)[C@H](CO)O3)c(=O)[nH]2)cc1 (stereo in doubt; 11)
- Inhibition [3]: 53%

- IC50 [1]: 69 µM
- IC50 [9]: 65 µM
SMILES: CCCCc1ccc(Nc2nc(O)c3[nH]cnc3n2)cc1
- inhibition at 100 µM [8]: 63%
- Inhibition [10]: 76%
- inhibition at 100 µM [11]: 13%
- Inhibition [12]: 76%

- IC50 [1]: 40 µM
SMILES: CCCCc1ccc(Nc2nc(S)c3[nH]cnc3n2)cc1
- inhibition at 100 µM [2]: 94%

SMILES: CCCCc1ccc(Nc2nc(S)c3ncn(COCCO)c3n2)cc1
- inhibition at 100 µM [7]: 87%

- IC50 [6]: 4.8 µM
SMILES: CCCCc1ccc(Nc2ncc3ncn(COCCO)c3n2)cc1
- inhibition at 100 µM [7]: 97%

- IC50 [1]: 35 µM
SMILES: CCCCc1ccc(Nc2nc(Cl)c3[nH]cnc3n2)cc1
- inhibition at 100 µM [8]: 99%

- IC50 [1]: 47 µM
SMILES: CCCCc1ccc(Nc2nc3ncnc-3c[nH]2)cc1
- inhibition at 100 µM [2]: 78%

- IC50 [1]: 23 µM
- IC50 [9]: 40 µM
SMILES: CCCCc1ccc(Nc2nc(N)c3[nH]cnc3n2)cc1
- inhibition at 100 µM [2]: 92%
- Inhibition [10]: 93%
- inhibition at 100 µM [11]: 47%
- Inhibition [12]: 87%

- IC50 [9]: 25 µM
- IC50 [13]: 37 µM
SMILES: CCCCc1ccc(Nc2nc3c(ncn3[C@@H]3C[C@@H](O)[C@H](CO)O3)c(=O)[nH]2)cc1
- inhibition at 100 µM [14]: 7%
- inhibition at 100 µM [15]: 91%
- inhibition at 100 µM [7]: 86%
- inhibition at 100 µM [16]: 91%

- IC50 [6]: 38 µM
SMILES: CCCCc1ccc(Nc2nc(O)c3ncn(COCCO)c3n2)cc1
- inhibition at 100 µM [7]: 81%

SMILES: CCCCc1ccc(Nc2nc(S)c3ncn([C@@H]4C[C@@H](O)[C@H](CO)O4)c3n2)cc1
- inhibition at 100 µM [7]: 63%

SMILES: CCCCc1ccc(Nc2nc3c(ncn3[C@H]3O[C@@H](CO)[C@H](O)[C@@H]3O)c(=O)[nH]2)cc1 (stereo in doubt; 14)
- Inhibition [3]: 38%

- IC50 [1]: 32 µM
SMILES: CCCCc1ccc(Nc2nc(SC)c3[nH]cnc3n2)cc1
- inhibition at 100 µM [2]: 72%

- IC50 [9]: 10.3 µM
- IC50 [6]: 11 µM
SMILES: CCCCc1ccc(Nc2nc(Cl)c3ncn([C@@H]4C[C@@H](O)[C@H](CO)O4)c3n2)cc1
- inhibition at 100 µM [14]: 87%
- inhibition at 100 µM [7]: 97%

SMILES: CCc1cc(Nc2nc(O)c3[nH]cnc3n2)ccc1C
- inhibition at 100 µM [2]: 44%

- IC50 [6]: 9 µM
SMILES: CCCCc1ccc(Nc2nc(Cl)c3ncn(COCCO)c3n2)cc1
- inhibition at 100 µM [7]: 99%

SMILES: CCCCc1ccc(Nc2nc3c(ncn3[C@H]3O[C@@H](CO)[C@H](O)[C@@H]3O)c(=O)[nH]2)cc1 (stereo in doubt; 13)
- Inhibition [3]: 75%

- IC50 [1]: 52 µM
SMILES: Oc1[nH]c(Nc2ccc3c(c2)CCC3)nc2ncnc1-2
- inhibition at 100 µM [2]: 79%

- IC50 [9]: 1.4 µM
- IC50 [6]: 1 µM
SMILES: CCCCc1ccc(Nc2nc(N)c3ncn([C@@H]4C[C@@H](O)[C@H](CO)O4)c3n2)cc1
- inhibition at 100 µM [14]: 56%
- Inhibition [10]: 81%
- inhibition at 100 µM [7]: 96%
- inhibition at 10 µM [17]: 73%

SMILES: CCCCc1ccc(Nc2nc(OC)c3ncn(COCCO)c3n2)cc1
- inhibition at 100 µM [7]: 80%

- IC50 [9]: 5 µM
- IC50 [6]: 4.8 µM
SMILES: CCCCc1ccc(Nc2ncc3ncn([C@@H]4C[C@@H](O)[C@H](CO)O4)c3n2)cc1
- inhibition at 100 µM [14]: 58%
- inhibition at 100 µM [7]: 97%
